In ChEMBL document CHEMBL3407478, “Development of a series of aryl pyrimidine kynurenine monooxygenase inhibitors as potential therapeutic agents for the treatment of Huntington's disease” (J Med Chem, 2015):
Converted amounts (≈) assume the structure as drawn.

Tests used:
[1] = molecular target: T1, Kynurenine 3-monooxygenase (Homo sapiens, UniProt O15229); experiment: Inhibition of KMO (unknown origin)
[2] = Lipophilicity, log P of the compound at pH 7; assay type: physicochemical; conditions: buffer
[3] = system: Liver; experiment: Intrinsic clearance in mouse liver microsomes assessed per mg of protein; assay type: ADME; parameters: unit not given here
Summary of the method: (§1)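 Stability assessed in human, rat and mouse liver microsomes; intrinsic clearance expressed per mg microsomal protein.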

[4] = Aqueous solubility of the compound; assay type: physicochemical
[5] = system: Liver microsome; experiment: Intrinsic clearance in rat liver microsomes assessed per mg of protein; assay type: ADME; parameters: unit not given here; summary of the method: as §1
[6] = system: Liver microsome; experiment: Intrinsic clearance in human liver microsomes assessed per mg of protein; assay type: ADME; parameters: unit not given here; summary of the method: as §1
[7] = molecular target: T1, Kynurenine 3-monooxygenase; experiment: Inhibition of human KMO assessed as conversion of kynurenine to 3-hydroxykynurenine by LC-MS/MS analysis
[8] = molecular target: T2, Kynurenine 3-monooxygenase (Rattus norvegicus, UniProt O88867); experiment: Inhibition of rat KMO assessed as conversion of kynurenine to 3-hydroxykynurenine by LC-MS/MS analysis
Summary of the method: (§2)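 Mitochondrial fractions from mouse or rat liver tissue used as KMO source. Conversion of kynurenine to 3-hydroxykynurenine quantified by LC-MS/MS; IC50 averaged from triplicate tests.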

[9] = molecular target: T2, Kynurenine 3-monooxygenase; experiment: Inhibition of KMO in rat microglia cells; assay type: cell-based
Summary of the method: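 Freshly isolated neonatal rat microglial cultures, induced to express KMO by a pro-inflammatory protocol. Exogenous KYN added; conversion to 3-HK monitored by mass spectrometry.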

[10] = Permeability from apical to basolateral side in human Caco2 cells; assay type: ADME, cell-based; conditions: Caco-2, read-out: permeability
[11] = Permeability from basolateral to apical side in human Caco2 cells; assay type: ADME, cell-based; conditions: Caco-2, read-out: permeability
[12] = molecular target: Kynurenine 3-monooxygenase (Mus musculus, UniProt Q91WN4); experiment: Inhibition of mouse KMO assessed as conversion of kynurenine to 3-hydroxykynurenine by LC-MS/MS analysis; summary of the method: as §2
[13] = molecular target: T1, Kynurenine 3-monooxygenase; experiment: Inhibition of human KMO transfected in CHO cells assessed as conversion of kynurenine to 3-hydroxykynurenine by LC-MS/MS analysis; assay type: cell-based
[14] = molecular target: T1, Kynurenine 3-monooxygenase; experiment: Inhibition of KMO in human PBMC

T2 sequence (O88867 whole entry): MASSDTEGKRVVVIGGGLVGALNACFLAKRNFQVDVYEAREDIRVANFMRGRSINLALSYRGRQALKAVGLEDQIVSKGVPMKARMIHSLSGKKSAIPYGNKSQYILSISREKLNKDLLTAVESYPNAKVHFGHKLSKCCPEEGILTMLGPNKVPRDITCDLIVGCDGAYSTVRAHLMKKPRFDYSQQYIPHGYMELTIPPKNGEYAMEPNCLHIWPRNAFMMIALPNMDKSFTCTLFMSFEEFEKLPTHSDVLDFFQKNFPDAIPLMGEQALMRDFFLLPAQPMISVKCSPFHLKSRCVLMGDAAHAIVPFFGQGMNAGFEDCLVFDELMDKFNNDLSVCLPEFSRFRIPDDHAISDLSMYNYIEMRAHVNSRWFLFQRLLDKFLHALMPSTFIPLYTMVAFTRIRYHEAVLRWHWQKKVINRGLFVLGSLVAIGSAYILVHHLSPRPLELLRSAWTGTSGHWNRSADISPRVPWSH
T1 sequence (O15229 whole entry): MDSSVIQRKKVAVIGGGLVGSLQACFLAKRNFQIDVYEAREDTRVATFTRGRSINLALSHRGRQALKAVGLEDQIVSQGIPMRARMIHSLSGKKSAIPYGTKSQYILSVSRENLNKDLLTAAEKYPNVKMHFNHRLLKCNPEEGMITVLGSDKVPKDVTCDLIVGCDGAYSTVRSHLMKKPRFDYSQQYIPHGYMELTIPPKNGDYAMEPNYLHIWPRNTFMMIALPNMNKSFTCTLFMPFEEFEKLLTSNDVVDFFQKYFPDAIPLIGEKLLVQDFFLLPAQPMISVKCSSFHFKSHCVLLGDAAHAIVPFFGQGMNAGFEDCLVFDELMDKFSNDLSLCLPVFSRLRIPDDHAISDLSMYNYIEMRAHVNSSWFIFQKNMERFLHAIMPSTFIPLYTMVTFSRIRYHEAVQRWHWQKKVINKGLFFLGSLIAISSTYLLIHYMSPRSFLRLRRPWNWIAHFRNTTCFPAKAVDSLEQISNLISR
Sequence of Kynurenine 3-monooxygenase (Mus musculus, UniProt Q91WN4) (Q91WN4 whole entry): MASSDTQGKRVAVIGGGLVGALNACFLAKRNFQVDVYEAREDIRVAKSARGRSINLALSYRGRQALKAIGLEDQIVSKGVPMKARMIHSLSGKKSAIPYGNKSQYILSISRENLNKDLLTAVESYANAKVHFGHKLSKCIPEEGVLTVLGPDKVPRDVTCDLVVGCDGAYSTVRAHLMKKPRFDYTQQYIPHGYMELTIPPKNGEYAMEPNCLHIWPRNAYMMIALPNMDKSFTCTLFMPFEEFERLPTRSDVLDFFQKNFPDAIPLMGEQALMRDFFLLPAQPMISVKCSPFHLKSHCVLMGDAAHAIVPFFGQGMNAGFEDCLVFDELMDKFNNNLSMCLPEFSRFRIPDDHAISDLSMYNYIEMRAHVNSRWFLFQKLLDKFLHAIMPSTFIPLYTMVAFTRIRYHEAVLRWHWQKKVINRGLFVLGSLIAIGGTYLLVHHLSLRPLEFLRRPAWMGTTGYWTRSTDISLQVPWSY

O=C(O)[C@H]1C[C@@H]1C(=O)c1ccc(Cl)c(Cl)c1
IC50 [1]: 20 nM

O=C(O)c1cc(-c2ccc(Cl)cc2)ncn1
logD [2]: -0.11

O=C(O)c1cc(-c2ccc(OC3COC3)c(Cl)c2)ncn1
CLH [3]: < 0.02
solubility [4]: > 1000 µg/mL
CLH [5]: < 0.02
CLH [6]: < 0.02

O=c1[nH]ccn1-c1cc(-c2ccc(Cl)c(Cl)c2)ncn1
IC50 [7]: > 10 µM

O=C(O)c1cc(-c2ccc(F)c(C(F)(F)F)c2)ncn1
logD [2]: 0.45

O=C(Nc1cc(-c2ccc(Cl)c(Cl)c2)ncn1)c1ccccc1
IC50 [7]: > 10 µM

O=C(O)c1cc(-c2ccc(F)c(F)c2)ncn1
IC50 [8]: 2 nM
IC50 [9]: 86 nM
Papp A→B [10]: 13.6 ×10⁻⁶ cm/s
Papp B→A [11]: 26 ×10⁻⁶ cm/s
solubility [4]: > 1000 µg/mL
logD [2]: -0.45
IC50 [12]: 1.5 nM

O=C(O)c1cc(-c2ccc(OC3CCCC3)c(Cl)c2)ncn1
Papp A→B [10]: 20.5 ×10⁻⁶ cm/s
Papp B→A [11]: 16.7 ×10⁻⁶ cm/s
CLH [3]: < 0.02
solubility [4]: > 1000 µg/mL
CLH [5]: < 0.02
logD [2]: 2.18
CLH [6]: < 0.02

O=C(O)c1cc(-c2ccc(Cl)cc2F)ncn1
logD [2]: 0.44

O=C(O)c1cc(-c2ccc(OCC3CC3)c(Cl)c2)ncn1
CLH [3]: < 0.02
solubility [4]: > 1000 µg/mL
CLH [5]: < 0.02
CLH [6]: < 0.02

CS(=O)(=O)Nc1cc(-c2ccc(Cl)c(Cl)c2)ncn1
IC50 [7]: > 10 µM

O=C(O)c1cc(-c2ccc(OC3CCC3)c(Cl)c2)ncn1
CLH [3]: < 0.02
solubility [4]: > 1000 µg/mL
CLH [5]: < 0.02
logD [2]: 1.19
CLH [6]: < 0.02

COc1ccc(-c2cc(C(=O)O)ncn2)cc1Cl
Papp A→B [10]: 15.8 ×10⁻⁶ cm/s
Papp B→A [11]: 31.3 ×10⁻⁶ cm/s
solubility [4]: > 1000 µg/mL
logD [2]: 0.28

Clc1ccc(-c2cc(-n3ccnc3)ncn2)cc1Cl
IC50 [7]: > 10 µM

Cn1ccn(-c2cc(-c3ccc(Cl)c(Cl)c3)ncn2)c1=O
IC50 [7]: > 10 µM

Cc1ccc(-c2cc(C(=O)O)ncn2)cc1F
logD [2]: -0.33

Cn1nnc(-c2cc(-c3ccc(Cl)c(Cl)c3)ncn2)n1
IC50 [7]: > 10 µM

O=C(O)c1cc(-c2ccc(OC3CCCCC3)c(Cl)c2)ncn1
CLH [3]: < 0.02
solubility [4]: 500 µg/mL (≈ 1.5 mM)
CLH [5]: < 0.02
CLH [6]: < 0.02

O=C(O)c1cc(-c2cccc(C(F)(F)F)c2)ncn1
logD [2]: 0.36

CC(=O)Nc1cc(-c2ccc(Cl)c(Cl)c2)ncn1
IC50 [7]: > 10 µM

O=C(O)c1cc(-c2ccc(OC(F)(F)F)c(Cl)c2)ncn1
IC50 [8]: 17 nM
IC50 [9]: > 1000 nM
Papp A→B [10]: 10.5 ×10⁻⁶ cm/s
Papp B→A [11]: 17.1 ×10⁻⁶ cm/s
CLH [3]: < 0.02
solubility [4]: > 1000 µg/mL
CLH [5]: < 0.02
logD [2]: 1.77
CLH [6]: < 0.02

O=C(O)c1cc(-c2ccccc2)ncn1
logD [2]: -0.98

O=C(O)c1cc(-c2ccc(Cl)c(F)c2)ncn1
logD [2]: 0.4

O=C(O)c1cc(-c2cc(Cl)c3occc3c2)ncn1
Papp A→B [10]: 21.9 ×10⁻⁶ cm/s
Papp B→A [11]: 41 ×10⁻⁶ cm/s
CLH [3]: < 0.02
solubility [4]: 820 µg/mL (≈ 2.99 mM)
CLH [5]: < 0.02
logD [2]: 0.85
CLH [6]: < 0.02

O=C(O)c1cc(-c2cccc(Cl)c2)ncn1
logD [2]: 0.12

Cc1ccc(-c2cc(C(=O)O)ncn2)cc1Cl
IC50 [8]: 4.1 nM
IC50 [9]: 100 nM
Papp A→B [10]: 24 ×10⁻⁶ cm/s
Papp B→A [11]: 35.3 ×10⁻⁶ cm/s
solubility [4]: > 1000 µg/mL
logD [2]: 0.8
IC50 [12]: 6.2 nM

Clc1ccc(-c2cc(-n3cccn3)ncn2)cc1Cl
IC50 [7]: > 10 µM

O=C(O)c1cc(-c2cccc(Cl)c2F)ncn1
logD [2]: -0.34

COc1cc(-c2cc(C(=O)O)ncn2)ccc1Cl
logD [2]: 0.59

O=C(O)c1cc(-c2ccc(Cl)c(Cl)c2)ncn1
IC50 [8]: 3.2 nM
IC50 [9]: 105 nM
Papp A→B [10]: 41.4 ×10⁻⁶ cm/s
Papp B→A [11]: 32.4 ×10⁻⁶ cm/s
IC50 [13]: 33 nM
solubility [4]: 740 µg/mL (≈ 2.75 mM)
logD [2]: 1.12
IC50 [12]: 6 nM
IC50 [7]: 0.0006 µM
IC50 [14]: 72 nM

O=C(O)c1cc(-c2ccc(F)cc2F)ncn1
logD [2]: -0.88

CC(C)Oc1ccc(-c2cc(C(=O)O)ncn2)cc1Cl
Papp A→B [10]: 16.5 ×10⁻⁶ cm/s
Papp B→A [11]: 21.2 ×10⁻⁶ cm/s
CLH [3]: < 0.02
solubility [4]: > 1000 µg/mL
CLH [5]: < 0.02
logD [2]: 1.28
CLH [6]: < 0.02

O=C(O)c1cc(-c2ccc(F)c(Cl)c2)ncn1
logD [2]: 0.41

O=C(O)c1cc(-c2ccc(C(F)(F)F)c(Cl)c2)ncn1
logD [2]: 1.35

O=C(O)c1cc(-c2cccc(F)c2)ncn1
logD [2]: -0.8

O=C(O)c1cc(-c2cc(Cl)cc(Cl)c2)ncn1
logD [2]: 1.15

Cc1cccc(-c2cc(C(=O)O)ncn2)c1
logD [2]: -0.19
